Measurements published in ChEMBL document CHEMBL4513216, “Probing the Open Global Health Chemical Diversity Library for Multistage-Active Starting Points for Next-Generation Antimalarials” (ACS Infect Dis, 2020).

test: Toxicity liver stage against HepG2, at 10uM; format: cell-based; parameters: test concentration 10 uM, cell line HepG2-A16-CD81EGFP; details: human, HepG2-A16-CD81EGFP cells; read-out: INHIBITION
How it was run: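 Uninfected HepG2-A16-CD81EGFP cells, 3 × 10^3 per well, 1536-well, plated on prespotted compound at 10 μM final, parasite-free screening media added to match infected plates; puromycin 10 μM positive, DMSO 0.5% negative; run in parallel with 48 h PbLuc assay at 37 °C, 5% CO2; viability by CellTiter-Glo luminescence, normalized to controls.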

Row | Compound | cytotoxicity at 10 µM [%]
1 | CCNC(=O)CCC(=O)NCC1(O)CCC(C(C)(C)C)CC1 (stereo unspecified) | 5.55
2 | CNC(=O)c1cn(C(C)(C)C)c2ncccc12 | -7.85
3 | CNc1nc2cn(CCc3ccc(C)cc3)c(=O)c-2c[nH]1 | 6.36
4 | Cc1cc(N2CCCN(C(=O)Cc3cccnc3)CC2)ccn1 | 2.5
5 | Cn1ccnc1S(=O)(=O)C(C(=O)N1CCCCC1)c1ccccc1 (stereo unspecified) | 24.5
6 | Cc1cccc(C(=O)N2CCCn3c(CN4CCCCC4)nnc3C2)c1 | -84
7 | CC(=O)Nc1ccc(SCC(O)COCc2ccccc2)cc1 (stereo unspecified) | 1.87
8 | c1ccc(Cn2cc(CNC3CCc4ncnn4C3)cn2)cc1 (stereo unspecified) | -1.61
9 | CS(=O)(=O)CCC(=O)Nc1cc(F)ccc1OCC1CCCO1 (stereo unspecified) | 3.41
10 | Cn1c2c(c(=O)n1C)CN(S(=O)(=O)c1cccs1)CCC2 | 8.98
11 | COC(C)(C)C(=O)N[C@H]1CN(c2nccnc2N(C)C)C[C@@H]1C(C)C | 4.24
12 | CNC(=O)CC1COCCN1C(=O)C1(c2ccc(Cl)cc2)CCC1 (stereo unspecified) | 5.33
13 | CCc1noc(C)c1C(=O)N1CCCC1Cn1nc(C)cc1C (stereo unspecified) | -5.48
14 | CC(C)n1cnnc1Cn1c(=O)ccc2ccccc21 | 5.62
15 | CCc1oc(C(=O)N2CC[C@@H]3CC[C@H](C2)N3)cc1CN(CC)CC | 4.83
16 | CCn1cnnc1C1CCN(C(=O)c2cc3c(s2)CCC3)CC1 | -8.93
17 | CC1CN(C(=O)NCc2cnn(-c3ccc(F)cc3F)c2)CCO1 (stereo unspecified) | 2.18
18 | COCCC(=O)NCC1Cn2nnc(-c3cccc(F)c3)c2CO1 (stereo unspecified) | 0.0508
19 | Cc1cc(CNC(=O)C2CCN(CC(N)=O)CC2)cc(C)n1 | -3.06
20 | CO[C@H]1CCN(C(=O)Cc2ccsc2)[C@@H]2CN(CC3CC3)C[C@H]12 | 6.35
21 | Cc1cccc(C(C)CNC(=O)N2CCOCC3(CCOCC3)C2)c1 (stereo unspecified) | 8.84
22 | Nc1cc2c(nn1)CCN(C(=O)c1cccc3c1OCO3)C2 | -8.08
23 | CCC1c2ccccc2CCN1CCCS(C)(=O)=O (stereo unspecified) | 1.75

Row | Compound | cytotoxicity at 10 µM [%]
24 | COc1cccc(Cn2cccc(C#N)c2=O)c1 | 11.3
25 | NCc1cnn(-c2ccccc2C(=O)NCc2ccncc2)c1 | -1.78
26 | N#Cc1cccnc1N1CCC2(CCCN(C3CCOCC3)C2=O)C1 (stereo unspecified) | -9.21
27 | O=C(N1CCC(Oc2ccncc2)C1)C1(c2ccc(F)cc2)CC1 (stereo unspecified) | -8.55
28 | Cn1c(-c2ccc(F)cc2)cn2cc(C(=O)N3CCC(N)C3)nc2c1=O (stereo unspecified) | 4.43
29 | Cc1nc(-c2ccncc2)ncc1C(C)NC(=O)CN1CCCC1=O (stereo unspecified) | 1.74
30 | CCCc1cc(NCCn2cccn2)n2ncnc2n1 | 5.28
31 | N[C@@H](Cc1ccccc1)c1nnc(S(=O)(=O)Cc2ccccc2)o1 | 13.3
32 | CCS(=O)(=O)CCNCc1cc(O)c2cc(C)cc(C)c2n1 | 1.36
33 | O=C(NC[C@H]1OC[C@@H](NCc2ccccn2)[C@@H]1O)N1CCOCC1 | 0.15
34 | CCN(Cc1ccncc1)CC1(O)CCN(C(=O)c2cccc(C)c2)C1 (stereo unspecified) | -25.1
35 | Cc1cc2[nH]c(O)nc2cc1NCc1ccc(F)cc1 | 16.1
36 | O=C(NCCS(=O)(=O)N1CCN(c2ncccn2)CC1)c1ccccc1 | -3.28
37 | O=C(NCc1cccnc1)N1CCSCC1CCO (stereo unspecified) | -1.46
38 | CSc1ccc(CNc2ccccc2CN2CCC(O)CC2)cc1 | -4.75
39 | Brc1ccc2[nH]c3c(c2c1)CCCC3c1nn[nH]n1 (stereo unspecified) | 4.49
40 | CCN(Cc1ccco1)C(=O)NCC(C)N1CCc2sccc2C1 (stereo unspecified) | 9.08
41 | CC(C)c1n[nH]c(C2CN(C(=O)Cn3ccccc3=O)CCO2)n1 (stereo unspecified) | -0.924
42 | Cc1n[nH]c(C)c1C1CCCN1C(=O)Cc1cccc(F)c1 (stereo unspecified) | 4.8
43 | Cc1nc(CN2CCC3(CC2)CC(=O)N(C)c2ccccc23)cs1 | 0.0115
44 | CCc1nnc(CN(C)CC2CCCCC2)o1 | 0.897
45 | Cc1csc(N2CCCN(CCC(=O)NC(N)=O)CC2)n1 | -24.2
46 | CNc1nc(CNC(=O)Nc2cccc(OC)c2)cs1 | -3.28

Row | Compound | cytotoxicity at 10 µM [%]
47 | O=C(C1CC(c2ccccc2)=NO1)N1CCCCc2ccccc21 (stereo unspecified) | 3.17
48 | C[C@@H]1CN(C2(C(=O)N3CCCCCC3)Cc3ccccc3C2)C[C@H](C)O1 | -2.04
49 | CCOC(C)C(=O)NCc1ccc(N(C)C)cc1 (stereo unspecified) | -13.3
50 | Cc1nc(CN2CCCC(NCCCOc3ccc(F)cc3)C2)no1 (stereo unspecified) | -7.03
51 | Cc1ccc(F)c(N2CCCC(NS(=O)(=O)CCCF)C2=O)c1 (stereo unspecified) | -3.14
52 | CC(C)Cc1cc(C(=O)N2CCCN(c3ncccn3)CC2)[nH]n1 | 4.57
53 | CC(CCc1cccc(F)c1)NC(=O)NCc1ncnn1C (stereo unspecified) | 12.2
54 | CCOc1cccc(COC(=O)c2scnc2C)n1 | -0.966
55 | CNC(=O)C1CN(C)CCN(CCCOc2ccccc2F)C1 (stereo unspecified) | -1
56 | CS(=O)(=O)N1CCCC12CCCN(S(=O)(=O)c1ccc(F)c(F)c1)C2 (stereo unspecified) | 1.46
57 | Fc1cnc(N2CC[C@@H](N3CCOCC3)[C@@H]2Cc2ccncc2)nc1 | 0.81
58 | Cn1ccc(C(=O)NCCOc2ccc(C(C)(C)C)cc2)cc1=O | 9.71
59 | O=C(Nc1cccnc1)[C@H]1C[C@H]2CN(C(=O)NC3CCCC3)C[C@@H]1O2 | 2.96
60 | CC(C)(C)C(=O)NCCC(=O)NS(=O)(=O)c1cccc(C#N)c1 | 1.01
61 | Cc1nnsc1C(=O)N1CC(c2nc3ccccc3[nH]2)C1 | 4.17
62 | Cc1noc(C)c1CCC(=O)NCC1(O)CCCN(c2ccccn2)C1 (stereo unspecified) | -3.95
63 | Cn1cnnc1C1CCCN(C(=O)c2cc(Cl)c(Cl)n2C)C1 (stereo unspecified) | -4.9
64 | Cc1cc(N2CCOCC2)nc(N(C)CCO)c1C#N | 2.17
65 | CCOC1COC2(CCN(Cc3cccc(C)n3)CC2)C1 (stereo unspecified) | 11.8
66 | CC(C)N(Cc1nccn1C)C(=O)c1cc(Cl)c[nH]c1=O | -0.723
67 | CC(C)CS(=O)(=O)N1C[C@@H]2C[C@H](C(=O)N3CCCC3)[C@H](C1)O2 | 17
68 | N#CCCSc1nnc(Cc2ccccc2F)o1 | -11.7
69 | CN(C)C(=O)Cc1nc(CN2CCOC(Cn3cccn3)C2)cs1 (stereo unspecified) | 0.743

Row | Compound | cytotoxicity at 10 µM [%]
70 | Cc1ncc(CNC2CCc3nc(C(C)C)nn3C2)s1 (stereo unspecified) | 3.97
71 | c1cc(C2CC2)n2cnc(C3CN(Cc4ccncc4)CCO3)c2c1 (stereo unspecified) | 6.59
72 | O=C(NCc1nnc2n1CCCC2)N(Cc1ccccc1F)C1CC1 | -9.29
73 | Cc1cccc(C(=O)N(C)Cc2cc(Br)cs2)n1 | -5.1
74 | CC(NC(=O)NC1CCN(Cc2ccccn2)CC1)c1ccco1 (stereo unspecified) | 13.9
75 | O=C(CCNS(=O)(=O)c1cccnc1)N1CCCCC1 | -6.13
76 | CN(CC(F)(F)F)C(=O)COc1nc(Cc2ccc(F)cc2)no1 | 9.36
77 | Cc1cc(C)n(CCCNC(=O)C(C)NC(=O)CC2CCCCC2)n1 (stereo unspecified) | -1.06
78 | CNc1cc(C)nc(N2C[C@H](C3CC3)[C@@H](N)C2)n1 | -4.7
79 | CC(C)CN1C(=O)CC[C@H]2CN(C(=O)Cn3ccc(=O)cc3)CC[C@H]21 | 0.582
80 | COc1cccc(OC2CN(C(=O)CCn3cnnn3)C2)c1 | -0.0726
81 | CSCC1CCN(C(=O)Cn2ncc(N3CCCCC3)cc2=O)CC1 | -3.95
82 | COC[C@]1(O)CCN(Cc2cnc(N(C)C)nc2)CC1(C)C | -5.03
83 | COc1ccccc1CC(=O)NC(C)c1nc2cccnc2n1C(C)C (stereo unspecified) | -43.8
84 | O=C([C@H]1CCCO1)N1CCCC2(CCN(Cc3ccncc3)C2=O)C1 (stereo partly specified) | 11.9
85 | CC(=O)N1CCOCC(Cc2ccc3c(ccn3C(C)=O)c2)C1 (stereo unspecified) | 1.64
86 | Cc1nn(C)c(C)c1C1CCCN1C(=O)c1cc(C(N)=O)cs1 (stereo unspecified) | -2.53
87 | CCCc1cc(NC(=O)c2ccc(Cl)c(N3CCNC3=O)c2)n[nH]1 | -4.55
88 | CN(CCN1CCCCCC1)c1nccc(N2CCC(O)C2)n1 (stereo unspecified) | 5.27
89 | NC(=O)C(NC1CCN(CC2CCCCC2)CC1)c1ccccc1 (stereo unspecified) | -4.57
90 | COc1cc(CNc2cnn(CC(F)F)c2)ccc1O | 0.553
91 | Cn1cccc1C(=O)N1CCn2nnc(COc3cccnc3)c2C1 | -69.7
92 | CCCn1cc(C(=O)NC(CC(=O)O)c2ccccc2F)c(C)n1 (stereo unspecified) | -43.9

Row | Compound | cytotoxicity at 10 µM [%]
93 | Cc1noc2ncc(S(=O)(=O)N3CCCC(C)(C)CC3)cc12 | 8.88
94 | CS(=O)(=O)CCN1CCC(=Cc2ccccc2)CC1 | -2.99
95 | Cc1cc(CN2CCN(c3ccc4nncn4n3)C(C)C2)no1 (stereo unspecified) | -4.66
96 | CCn1cc(CN2CCCC2c2nc(-c3ccccc3)no2)cc1C#N (stereo unspecified) | 0.165
97 | CC(NCCc1nccn1Cc1ccccc1)c1ccsc1 (stereo unspecified) | 8.4
98 | CN(CC(=O)NC1(C#N)CCCC1)C1CCCN(c2cccnn2)C1 (stereo unspecified) | -9.75
99 | Cc1cccc(CNc2ccc(C(=O)N3CCC(CO)CC3)cc2)c1 | 18.9
100 | CC(C)Cc1noc(C2CCN(C(=O)c3cccs3)CC2)n1 | 9.81
101 | CNC(=O)c1cnc2n1CCN(Cc1cccnc1OC)C2 | 8.91
102 | Cn1ncc2c(NCCOCc3ccccc3)nc(C3CCCC3)nc21 | 9.67
103 | FC(F)(F)c1ccc(-c2n[nH]c3c2CN(CC2CCOC2)CC3)cc1 (stereo unspecified) | -52.1
104 | Cc1nc(N)nc(N2CCOc3ccc(CO)cc3C2)c1C | 4.23
105 | Cc1cnccc1CNCc1ccc(OC23CCCN(CC2)C3)cc1 (stereo unspecified) | -12.3
106 | CCn1ncc(S(=O)(=O)N[C@@H]2CC[C@@H](n3ccnc3C)[C@@H]2O)c1C | 3.65
107 | Cc1nc(-c2ccc(Cl)s2)sc1C(=O)N(C)CC(N)=O | -7.08
108 | O=C([C@@H]1COC[C@H]2CN(CC3CC3)C[C@H]21)N1CCC(F)CC1 | 9.29
109 | CCOCC(=O)Nc1nccn1Cc1ccccc1Cl | -0.678
110 | Cc1cc(C(=O)NCC2CCCO2)c(C)n1-c1cccnc1 (stereo unspecified) | 4.95
111 | OCCCN1CCOC(c2ccc(F)cc2)C1 (stereo unspecified) | -7.09
